MT1-MMP act inh – blockers of MT1-MMP proenzyme processing, primary screen, HT1080 RFP-PRO-GFP cells, GFP/RFP fluorescence | Matrix metalloproteinase-14 (Homo sapiens), P50281 | AID 651647, 2012 | actives 0.061% (n = 360,000) | GFP/RFP ratio change, % at 20 µM | GFP/RFP ratio fluorescence, overnight; percent of plate control window, DMSO zero;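 active = GFP/RFP ratio change of at least 30% with cell ATP level not reduced by more than half and red fluorescence within 50% of control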
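Material – HT1080 RFP-PRO-GFP cells · Control set – DMSO wells and RFP-L50D-GFP cells · Incubation – overnight cell settling, then overnight compound exposure, 37 °C, 5% CO2 · Compound dosing – single-point 20 µM compound, 1% DMSO · Read-out – GFP/RFP fluorescence ratio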
SKN-1 inh – suppressors of acrylamide-induced Pgst-4::GFP reporter in worms, primary screen, SKN-1 inhibitor project, whole organism, uHTS, GFP/RFP fluorescence ratio, strain VP596. C. elegans VP596 Pgst-4::GFP/RFP ratio, 24 h. inhibition, % at 21.8 µM. actives 0.49% (n = 360,000). AID 624304, 2012;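 active = interference check ratio from 0.5 to 1.5 plus GFP to RFP signal ratio inhibition reaching or exceeding a fixed threshold, cut at about 30% in these data, passing the limit was not always enough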
DAGLB inhibitor – DAGLB lipase inhibitors, primary screen, biochemical, fluorescence, HTS; HEK293T DAGLB membrane lysate, EnzChek fluorogenic substrate; actives 0.059% (n = 340,000); Diacylglycerol lipase-beta (Homo sapiens), Q8NCG7; inhibition, % at 5.17 µM; in the data active = inhibition above about 34%;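 also: 0% = enzyme with vehicle and 100% = wells lacking enzyme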
hiPSC survival – enhancers of single-cell hiPSC survival, primary screen, ATPlite luminescence; 100% = ROCK inhibitor wells, 0% = DMSO; survival enhancement, % at 20 µM; actives 0.044% (n = 360,000); AID 602274, 2012; in the data active = survival enhancement above about 18%;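 also: cells exposed to compounds for 16 hours before the ATP read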
FAS-TE inh – FAS thioesterase domain inhibitors, primary screen, biochemical, fluorescence intensity, uHTS | recombinant FAS-TE, OMFH fluorogenic substrate, fluorescence endpoint | actives 0.67% (n = 360,000) | inhibition, % at 15 µM | Fatty acid synthase (Homo sapiens), P49327;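 active = compounds whose normalised, plate-corrected inhibition of enzyme fluorescence in the single-dose primary screen is 50% or more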;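 also: 0% = DMSO with enzyme and 100% = substrate without enzyme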
Starred values were filed as active, the others as inactive. The list is not random: actives were taken first. Their share in the collection is about 1.3%.

Screening CCOC(=O)c1sc(NC(=O)CN2C(=O)C3CC=CCC3C2=O)nc1C (centres undefined) returned MT1-MMP act inh -4, SKN-1 inh 12, DAGLB inhibitor -1, hiPSC survival 0 and FAS-TE inh -4.
`CCCSc1cc(NCCOC(C)=O)c([N+](=O)[O-])c2nonc12` gave MT1-MMP act inh 1, SKN-1 inh 8, DAGLB inhibitor -2, hiPSC survival 2 and FAS-TE inh 14.
Cc1cccc(NC(=O)CN2C(=O)S/C(=C\c3ccc(O)c([N+](=O)[O-])c3)C2=O)c1 was read as MT1-MMP act inh 8, SKN-1 inh 3, DAGLB inhibitor 27, hiPSC survival 0 and FAS-TE inh 7.
For CC1(C(=O)O)CCN1C(=O)c1ccccc1F (centres undefined) the results were MT1-MMP act inh 0, SKN-1 inh 20, hiPSC survival 3 and FAS-TE inh -5.
`Nc1ccc2c(c1)sc1ccccc12` gave MT1-MMP act inh 2, SKN-1 inh 54*, DAGLB inhibitor 5, hiPSC survival -2 and FAS-TE inh 2.
Screening COc1ccc(Br)cc1CN(C)CC(O)COc1ccc(Br)cc1 (centres undefined) returned MT1-MMP act inh 3, SKN-1 inh 35*, DAGLB inhibitor -18, hiPSC survival 0 and FAS-TE inh 29.
COc1cc(CNc2nccn3ccnc23)cc(OC)c1 was read as MT1-MMP act inh -3, SKN-1 inh -3, hiPSC survival 0 and FAS-TE inh -10.
O=C(O)C(Oc1ccc2ccccc2c1)c1ccccc1 (centres undefined) was read as MT1-MMP act inh 2, SKN-1 inh 40*, DAGLB inhibitor 0, hiPSC survival -1 and FAS-TE inh -5.
COC(=O)c1c(NC(=O)c2ccco2)sc2c1CCC2 was read as MT1-MMP act inh -5, SKN-1 inh 40*, DAGLB inhibitor -10, hiPSC survival 1 and FAS-TE inh 19.
`CCc1ccc2c(c1)NC(=O)C2(C)Cc1ccc(C(F)(F)F)nc1` (centres undefined) gave MT1-MMP act inh 0, SKN-1 inh 13, hiPSC survival -3 and FAS-TE inh 2.
For Fc1ccc(-c2nnc(CSc3nnc(-c4cccs4)o3)o2)cc1 the results were MT1-MMP act inh 9, SKN-1 inh 9, DAGLB inhibitor -3, hiPSC survival 0 and FAS-TE inh 3.
COc1ccc(CN2CCN(Cc3ccco3)CC2)cc1 was read as MT1-MMP act inh -4, SKN-1 inh 40*, DAGLB inhibitor -1, hiPSC survival 0 and FAS-TE inh -2.
For CSc1nc(N2CCOCC2)c2c(c1C#N)CC(C)(C)OC2 the results were MT1-MMP act inh 3, SKN-1 inh 37*, DAGLB inhibitor -3, hiPSC survival 2 and FAS-TE inh -1.
O=[N+]([O-])c1ccc(N2CCc3ccccc3C2)cc1 was read as MT1-MMP act inh 2, SKN-1 inh 44*, DAGLB inhibitor -3, hiPSC survival 2 and FAS-TE inh 32.
For Cc1cc(C)n2c(NC3CCCCC3)c(-c3ccc(F)cc3)nc2n1 the results were MT1-MMP act inh 2, SKN-1 inh 11, hiPSC survival 0 and FAS-TE inh 6.
For COC(=O)C[C@@H]1C=C[C@@H](NC(=O)NC2CCCC2)[C@@H](CO)O1 the results were MT1-MMP act inh -1 and SKN-1 inh 3.
`COc1ccc(Cc2nc(-c3ccc(Cl)cc3)no2)cc1` gave MT1-MMP act inh 6, SKN-1 inh 35*, DAGLB inhibitor -22, hiPSC survival -3 and FAS-TE inh 25.
Screening O=C(COc1ccccc1)NC1CCSC1=O (centres undefined) returned MT1-MMP act inh 5, SKN-1 inh -1, DAGLB inhibitor -2, hiPSC survival 0 and FAS-TE inh -7.
For CCN1C(=O)/C(=C\N(C(C)=O)c2ccccc2)OC1=S the results were MT1-MMP act inh -2, SKN-1 inh 14, DAGLB inhibitor 3, hiPSC survival 0 and FAS-TE inh -3.
For Cc1cc(N2CCOCC2)n2nc(C)c(-c3ccccc3)c2n1 the results were MT1-MMP act inh 4, SKN-1 inh 4, DAGLB inhibitor -3, hiPSC survival -1 and FAS-TE inh -5.
Screening O=C(CSc1ncn[nH]1)Nc1ccc(Cl)c(Cl)c1 returned MT1-MMP act inh 2, SKN-1 inh 44*, DAGLB inhibitor 0, hiPSC survival -2 and FAS-TE inh -162.
COC(=O)c1c(NC(=O)CN2CCN(Cc3ccc4c(c3)OCO4)CC2)sc(C)c1C was read as MT1-MMP act inh 3, SKN-1 inh 36*, DAGLB inhibitor -3, hiPSC survival -1 and FAS-TE inh 22.
COc1ccc(NC(=O)Nc2cccc3c2O[C@H](CN(C)S(=O)(=O)c2ccc(F)cc2)[C@@H](C)CN([C@H](C)CO)C3=O)cc1 was read as MT1-MMP act inh 1, SKN-1 inh -11, DAGLB inhibitor -2, hiPSC survival -1 and FAS-TE inh 2.
`CCCCC(CC)CN=C(N)NC(N)=NCCCCCCN=C(N)NC(N)=NCC(CC)CCCC` (centres undefined) gave SKN-1 inh 38*, DAGLB inhibitor 9, hiPSC survival -4 and FAS-TE inh -37.
Screening O=C(COC(=O)c1c[nH]c(=O)[nH]c1=O)Nc1cccc([N+](=O)[O-])c1 returned MT1-MMP act inh 0, SKN-1 inh -1, DAGLB inhibitor -3, hiPSC survival 0 and FAS-TE inh 4.
For Cn1c2ccccc2c2ccc3c(c21)C(=O)C=CC3=O the results were MT1-MMP act inh 2, SKN-1 inh 5, DAGLB inhibitor 10, hiPSC survival -2 and FAS-TE inh 18.
For CCOc1cc(CNC2CCCC2)cc(Cl)c1OCc1ccccc1 the results were MT1-MMP act inh -8, SKN-1 inh 56*, DAGLB inhibitor -2, hiPSC survival -2 and FAS-TE inh -14.
For O=C(NCC(c1cccnc1)N1CCN(c2ccc(F)cc2)CC1)c1ccc2c(c1)OCO2 (centres undefined) the results were MT1-MMP act inh 1, SKN-1 inh 42*, DAGLB inhibitor 4, hiPSC survival 4 and FAS-TE inh -6.
O=C(O)C1C2CCC1C(O)C2 (centres undefined) was read as MT1-MMP act inh -1, SKN-1 inh -5, DAGLB inhibitor -4, hiPSC survival 2 and FAS-TE inh -10.
COc1ccc(N2CCN(Cc3nc(N)nc(Nc4ccc(C)c(Cl)c4)n3)CC2)cc1 was read as MT1-MMP act inh -12, SKN-1 inh 36*, DAGLB inhibitor 0, hiPSC survival -2 and FAS-TE inh 11.
Screening CN(C)C(CNC(=O)c1cccc(S(=O)(=O)N2CCN(c3ccc(F)cc3)CC2)c1)c1ccccc1 (centres undefined) returned MT1-MMP act inh -6, SKN-1 inh 46*, DAGLB inhibitor -1, hiPSC survival 0 and FAS-TE inh 13.

Screening data: PubChem, several laboratories
